The values below come from ChEMBL document CHEMBL1129036, “Bisindolylmaleimides linked to DNA minor groove binding lexitropsins: synthesis, inhibitory activity against topoisomerase I, and biological evaluation” (J Med Chem, 1996).

Values after ≈ are worked out from the molar mass of the structure shown.

In data set [1] the target is T1, DNA topoisomerase 1 (Homo sapiens) (UniProt P11387).
T1 sequence (whole entry): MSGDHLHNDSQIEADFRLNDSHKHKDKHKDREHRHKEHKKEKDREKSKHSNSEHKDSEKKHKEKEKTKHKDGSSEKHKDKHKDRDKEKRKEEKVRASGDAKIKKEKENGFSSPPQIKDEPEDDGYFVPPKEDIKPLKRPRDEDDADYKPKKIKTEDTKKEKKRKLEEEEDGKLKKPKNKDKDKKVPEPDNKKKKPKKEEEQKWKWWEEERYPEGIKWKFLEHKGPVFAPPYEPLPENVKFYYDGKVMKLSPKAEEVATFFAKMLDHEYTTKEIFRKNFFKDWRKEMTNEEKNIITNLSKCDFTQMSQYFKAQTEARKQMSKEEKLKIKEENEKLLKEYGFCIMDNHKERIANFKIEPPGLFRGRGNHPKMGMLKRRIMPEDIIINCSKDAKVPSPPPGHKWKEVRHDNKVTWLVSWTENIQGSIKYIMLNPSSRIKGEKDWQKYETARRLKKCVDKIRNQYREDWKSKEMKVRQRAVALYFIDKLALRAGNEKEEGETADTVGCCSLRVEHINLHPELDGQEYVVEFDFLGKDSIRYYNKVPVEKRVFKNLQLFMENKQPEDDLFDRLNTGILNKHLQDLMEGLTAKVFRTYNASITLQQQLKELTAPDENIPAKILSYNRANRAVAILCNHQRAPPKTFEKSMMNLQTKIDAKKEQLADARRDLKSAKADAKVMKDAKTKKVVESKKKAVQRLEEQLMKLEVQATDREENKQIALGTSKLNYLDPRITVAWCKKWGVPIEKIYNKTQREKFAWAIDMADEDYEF
Briefly: Topoisomerase I DNA relaxation activity was evaluated by Fluorescence assay using Ethidium Bromide after heat denaturation of pBR322 DNA at concentration 50 uM. The settings on record: Escherichia coli. The method, boiled down: (§1)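 0.25 µg pBR322 DNA with ligand plus topoisomerase I (0.5 unit), 30 min at 37 °C. Then ethidium bromide buffer added (0.5 µg/mL EtBr, 20 mM K₃PO₄, 0.5 mM EDTA, pH 12). Fluorescence read at ex 525/em 600 nm before and after heat denaturation of DNA; percent change vs control.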

The target in data set [2] is T1, DNA topoisomerase 1 (Homo sapiens). The data set can be described thus: Topoisomerase I […] was evaluated by Fluorescence assay using Ethidium Bromide before heat denaturation of pBR322 DNA at concentration 50 uM. The note with it: Escherichia coli. The method, boiled down:
(§2)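 0.25 µg pBR322 DNA incubated with ligand alone, no enzyme, 30 min at 37 °C. Ethidium bromide buffer added (0.5 µg/mL EtBr, 20 mM K₃PO₄, 0.5 mM EDTA, pH 12). Fluorescence measured at ex 525/em 600 nm before and after heat denaturation of DNA; percent change vs control.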

Data set [3] has the same target. The data set can be described thus: Topoisomerase I […] was evaluated by Fluorescence assay using Ethidium Bromide before heat denaturation of pBR322 DNA at concentration 100 uM. The note with it: Escherichia coli. The method, boiled down:
as §2

The target is the same in data set [4]. Briefly: Topoisomerase I DNA relaxation activity was evaluated by Agarose Gel Electrophoresis test at concentration 100 uM. The note with it: Escherichia coli. The method, boiled down:
(§3)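 Relaxation of 0.25 µg supercoiled pBR322 DNA by 0.5 unit topoisomerase I, 30 min at 37 °C with ligand (25–250 µM), final volume 10 µL. SDS-containing loading buffer added, further 30 min at 37 °C. Agarose gel run overnight, stained with ethidium bromide (0.5 µg/mL), photographed. Percent supercoiled DNA remaining by laser densitometry, scored in bands (<10% to 75–100%).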

For data set [5] the target is unchanged. Briefly: Topoisomerase I DNA relaxation activity was evaluated by Agarose Gel Electrophoresis test at concentration 250 uM. The settings on record: Escherichia coli. The method, boiled down: as §3
Data set [6] has the same target. Briefly: Topoisomerase I DNA relaxation activity was evaluated by Fluorescence assay using Ethidium Bromide before heat denaturation of pBR322 DNA at concentration 250 uM. The settings on record: Escherichia coli. The method, boiled down:
as §1

For data set [7] the target is unchanged. Briefly: Topoisomerase I DNA relaxation activity was evaluated by Fluorescence assay using Ethidium Bromide before heat denaturation of pBR322 DNA at concentration 50 uM. The settings on record: Escherichia coli. The method, boiled down: as §1
The target is the same in data set [8]. The data set can be described thus: Topoisomerase I DNA relaxation activity was evaluated by Agarose Gel Electrophoresis test at concentration 50 uM. The settings on record: Escherichia coli. The method, boiled down: as §3
Data set [9] has the same target. Briefly: Topoisomerase I […] was evaluated by Fluorescence assay using Ethidium Bromide after heat denaturation of pBR322 DNA at concentration 100 uM. The note with it: Escherichia coli. The method, boiled down:
as §2

The target is the same in data set [10]. Briefly: Topoisomerase I […] was evaluated by Fluorescence assay using Ethidium Bromide after heat denaturation of pBR322 DNA at concentration 250 uM. The note with it: Escherichia coli. The method, boiled down:
as §2

The target is the same in data set [11]. The data set can be described thus: Topoisomerase I […] was evaluated by Fluorescence assay using Ethidium Bromide after heat denaturation of pBR322 DNA at concentration 50 uM. The note with it: Escherichia coli. The method, boiled down: as §2
Data set [12] has the same target. Briefly: Topoisomerase I […] was evaluated by Fluorescence assay using Ethidium Bromide after heat denaturation of pBR322 DNA at concentration 25 uM. The settings on record: Escherichia coli; at 25 µM. The method, boiled down:
(§4)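 0.25 µg pBR322 DNA incubated with ligand for 30 min at 37 °C without topoisomerase I (DNA and compound only). Ethidium bromide buffer then added (0.5 µg/mL ethidium bromide, 20 mM K₃PO₄, 0.5 mM EDTA, pH 12). Fluorescence read at excitation 525 nm and emission 600 nm, before and after heat denaturation of the DNA. Reported as percent change from control.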

Data set [13] shares this target. The settings on record: Escherichia coli; at 25 µM.
Data set [14] has the same target. The data set can be described thus: Topoisomerase I DNA relaxation activity was evaluated by Fluorescence assay using Ethidium Bromide after heat denaturation of pBR322 DNA at concentration 100 uM. The settings on record: Escherichia coli. The method, boiled down:
as §1

Data set [15] shares this target. Briefly: Topoisomerase I DNA relaxation activity was evaluated by Fluorescence assay using Ethidium Bromide before heat denaturation of pBR322 DNA at concentration 100 uM. The note with it: Escherichia coli. The method, boiled down: as §1
The target is the same in data set [16]. The note with it: Escherichia coli; at 25 µM. This is another data set of the same source.
Data set [17] shares this target. Briefly: Topoisomerase I […] was evaluated by Fluorescence assay using Ethidium Bromide before heat denaturation of pBR322 DNA at concentration 250 uM. The note with it: Escherichia coli. The method, boiled down:
as §2

For data set [18] the target is unchanged. The data set can be described thus: Topoisomerase I […] was evaluated by Fluorescence assay using Ethidium Bromide before heat denaturation of pBR322 DNA at concentration 25 uM. The note with it: Escherichia coli; at 25 µM. The method, boiled down:
as §4

The target is the same in data set [19]. The data set can be described thus: Topoisomerase I DNA relaxation activity was evaluated by Fluorescence assay using Ethidium Bromide after heat denaturation of pBR322 DNA at concentration 250 uM. The settings on record: Escherichia coli. The method, boiled down: as §1
The target is the same in data set [20]. Briefly: Topoisomerase I DNA relaxation activity was evaluated by Agarose Gel Electrophoresis test at concentration 25 uM. The settings on record: Escherichia coli; at 25 µM. The method, boiled down:
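0.25 µg supercoiled pBR322 DNA and 0.5 unit topoisomerase I incubated with ligand for 30 min at 37 °C (10 µL final). Equal volume loading buffer with SDS added, a further 30 min at 37 °C, agarose gel run overnight, ethidium bromide stained. Supercoiled DNA remaining quantified by laser densitometry of the photographed gel. Scored as % inhibition bands (<10% to 75-100%).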

Data set [21] in a line: In vitro cytotoxicity against KB cancer cell line (ATCC CCL 17). Type of data set: cell-based. The note with it: human, KB cancer cells (ATCC CCL 17); read-out: TD50 (the source's name). The method, boiled down: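 KB cells grown in Eagle's MEM with 10% calf serum, 37 °C, humidified 5% CO₂. Seeded at 3 × 10³ cells/mL, cultured 24 h, then compound added in triplicate at several concentrations for 3 days. TD50 is the concentration giving 50% reduction in cell count; average of ≥3 determinations.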

For orientation: inhibition means how much of the control response was suppressed. Low values mean little suppression, high ones strong suppression. As to `CN(C)CCCNC(=O)c1cc(NC(=O)Cn2cc(C3=C(c4c[nH]c5ccccc45)C(=O)NC3=O)c3ccccc32)cn1C`, the Change in [1] worked out at 0%; in [2] it was 1%; in data set [3] it was 6%; in data set [6] it was 10%; in data set [7], 5%; in data set [9], 3%. Also, the Change in data set [10] was found to be 2%; in [11], 7%; in [12] it was 12%; in data set [13] it was 3%; in [14], 0%; in data set [15] it was 6%. The Change in [16] is 6%; in data set [17], 18%; in data set [18], 1%; in [19], 3%. For the same molecule, the inhibition is less than 10% in data set [4], 25% in [5], 0% in [8] and 0% in data set [20]. Also, in data set [21], the CC50 came out at 84 µg/mL (≈ 142 µM).
